How the values were obtained:
Aromatase [1] = target: T1, Aromatase (Homo sapiens, UniProt P11511); experiment: Ratio of letrozole IC50 to compound IC50 for human placental microsome aromatase
T1 sequence (P11511 whole entry): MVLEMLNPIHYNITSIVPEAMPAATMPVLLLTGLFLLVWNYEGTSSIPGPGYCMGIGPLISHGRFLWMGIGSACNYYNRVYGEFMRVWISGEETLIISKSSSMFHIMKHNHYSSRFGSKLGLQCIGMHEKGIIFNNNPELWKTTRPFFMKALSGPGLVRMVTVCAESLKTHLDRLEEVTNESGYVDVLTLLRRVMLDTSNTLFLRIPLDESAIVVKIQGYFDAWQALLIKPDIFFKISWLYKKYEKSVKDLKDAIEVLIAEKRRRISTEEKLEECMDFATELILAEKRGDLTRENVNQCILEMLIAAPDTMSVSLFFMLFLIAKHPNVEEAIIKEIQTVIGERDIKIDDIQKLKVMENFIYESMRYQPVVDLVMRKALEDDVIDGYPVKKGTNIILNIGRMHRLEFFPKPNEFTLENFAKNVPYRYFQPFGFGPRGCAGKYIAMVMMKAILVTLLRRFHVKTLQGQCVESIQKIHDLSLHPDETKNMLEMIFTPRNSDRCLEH
Procedure, shortened: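 Both IC50s come from the human placental microsome aromatase assay with estrone measured by ELISA. Each IC50 is the mean of at least three experiments, each run in triplicate.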

Aromatase [2] = target: T1, Aromatase; experiment: Inhibition of human placental microsome aromatase after 30 mins by ELISA
Procedure, shortened: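 Aromatase (P450 arom) source: human placental microsomes. Activity read as estrone formed, quantified by a commercial estrone enzyme immunoassay (ELISA). Values are means of at least three experiments, each run in triplicate.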

Row | SMILES | IC50 (Aromatase [2]) [nM] | Ratio IC50 (Aromatase [1])
1 | COc1ccc2cc(Cn3ccnc3)n(-c3ccc(F)cc3)c2c1 | 48.9 | 0.3378
2 | COc1ccc(-n2c(Cn3ccnc3)cc3ccc(Cl)cc32)cc1 | 203 | 0.0813
3 | COc1ccc(-n2c(Cn3ccnc3)cc3ccccc32)cc1 | 77.4 | 0.2137
4 | COc1ccc(-n2c(Cn3ccnc3)cc3ccc(C)cc32)cc1 | 139 | 0.1192

These reach a lower IC50 (Aromatase [2]). Values come first.

Row | IC50 (Aromatase [2]) [nM] | SMILES | Ratio IC50 (Aromatase [1])
5 | 27 | Cc1ccc2cc(Cn3ccnc3)n(-c3ccc(C#N)cc3)c2c1 | 0.612
6 | 21.4 | Cc1ccc2cc(Cn3ccnc3)n(-c3ccccc3)c2c1 | 0.7728
